Measurements as given in ChEMBL document CHEMBL1144840, “Tetrazole based amides as growth hormone secretagogues” (Bioorg Med Chem Lett, 2008).

Legend:
[1] = target: Growth hormone secretagogue receptor type 1 (Homo sapiens, UniProt Q92847); assay: Agonist activity at human GHS receptor expressed in H4 cells by FLIPR assay; assay type: functional, cell-based
Rattus norvegicus [2] = assay: Stimulation of growth hormone release in rat at 0.17 umol/kg, iv relative to control; assay type: functional
Outline: (§1)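 Fasted male Wistar rats (200–250 g) were anesthetized with ketamine 30 mg/kg plus xylazine 10 mg/kg ip. They were dosed iv at 10 mL/kg in vehicle (10% ethanol, […] V/V), five rats per group. Aortic blood was drawn 15 min post-dose, and plasma rat GH was measured by radioimmunoassay. Results are given as % GH increase ± SEM versus vehicle control.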

Rattus norvegicus [3] = assay: Stimulation of growth hormone release in rat at 0.052 umol/kg, iv relative to control; assay type: functional; outline: as §1
Rattus norvegicus [4] = assay: Stimulation of growth hormone release in rat at 0.017 umol/kg, iv relative to control; assay type: functional; outline: as §1

Chain of Growth hormone secretagogue receptor type 1 (Q92847 whole entry): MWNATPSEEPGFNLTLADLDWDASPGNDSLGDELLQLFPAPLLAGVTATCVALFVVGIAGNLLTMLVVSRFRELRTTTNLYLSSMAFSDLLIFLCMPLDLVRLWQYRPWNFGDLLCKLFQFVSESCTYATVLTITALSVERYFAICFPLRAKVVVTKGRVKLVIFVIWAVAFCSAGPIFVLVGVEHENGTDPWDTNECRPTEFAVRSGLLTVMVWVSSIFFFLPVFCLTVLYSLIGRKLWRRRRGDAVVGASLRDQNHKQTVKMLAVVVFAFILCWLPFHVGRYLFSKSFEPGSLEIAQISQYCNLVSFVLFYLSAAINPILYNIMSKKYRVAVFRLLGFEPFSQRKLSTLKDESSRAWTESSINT

Row | Structure (SMILES) | EC50 [1] | Intrinsic activity [1] | Activity (Rattus norvegicus [2]) | Activity (Rattus norvegicus [3]) | Activity (Rattus norvegicus [4])
1 | CC(C)(N)C(=O)N[C@H](COCc1ccccc1)c1nnnn1CCCC(=O)NCCCCCO | 1.3 nM | > 85% | – | – | –
2 | CC(C)(N)C(=O)N[C@H](COCc1ccccc1)c1nnnn1CCCC(=O)NCCSCCO | 0.2 nM | > 85% | – | – | –
3 | CN(CCc1cccc(S(=O)(=O)CCO)c1)C(=O)CCCn1nnnc1[C@@H](COCc1ccccc1)NC(=O)C(C)(C)N | 2.9 nM | > 85% | – | – | –
4 | CC(C)(N)C(=O)N[C@H](COCc1ccccc1)c1nnnn1CCCC(=O)NCc1ccccc1 | 32 nM | > 85% | – | – | –
5 | CC(C)(N)C(=O)N[C@H](COCc1ccccc1)c1nnnn1CCCC(=O)NCCS(C)(=O)=O | 4.1 nM | > 85% | – | – | –
6 | CC(C)(N)C(=O)N[C@H](COCc1ccccc1)c1nnnn1CCCC(=O)NCCO | 40 nM | > 85% | – | – | –
7 | CC(C)(N)C(=O)N[C@H](COCc1ccccc1)c1nnnn1CCCC(=O)NCCOCCO | 0.7 nM | > 85% | – | – | –
8 | CC(C)(N)C(=O)N[C@H](COCc1ccccc1)c1nnnn1CCOc1ccccc1C(=O)NCCO | 11 nM | > 85% | – | – | –
9 | CC(C)(N)C(=O)N[C@H](COCc1ccccc1)c1nnnn1CCCC(=O)N[C@H]1CC[C@H](O)CC1 | 521 nM | > 85% | – | – | –
10 | CC(C)(N)C(=O)N[C@H](COCc1ccccc1)c1nnnn1CCCC(=O)NCCCO | 27 nM | > 85% | – | – | –
11 | CC(C)(N)C(=O)N[C@H](COCc1ccccc1)c1nnnn1CCCC(=O)NCCS(N)(=O)=O | 1.4 nM | > 85% | 408% | – | –
12 | CCCCNC(=O)CCCn1nnnc1[C@@H](COCc1ccccc1)NC(=O)C(C)(C)N | – | > 85% | – | – | –
13 | CC(C)(N)C(=O)N[C@H](COCc1ccccc1)c1nnnn1CCCC(=O)NCCCCCCO | 0.6 nM | > 85% | 522% | – | –
14 | CC(C)(N)C(=O)N[C@H](COCc1ccccc1)c1nnnn1CCNC(=O)CCCCO | 4.4 nM | > 85% | 722% | – | –
15 | CC(C)(N)C(=O)N[C@H](COCc1ccccc1)c1nnnn1CCCC(=O)NCCCCO | 1.8 nM | > 85% | – | – | –
16 | CC(C)(N)C(=O)N[C@H](COCc1ccccc1)c1nnnn1CCCC(=O)NCCC(=O)O | 204 nM | > 85% | – | – | –
17 | CC(C)(N)C(=O)N[C@H](COCc1ccccc1)c1nnnn1CCCC(=O)NCCCc1ccccc1 | 33 nM | > 85% | – | – | –

Row | Structure (SMILES) | EC50 [1] | Intrinsic activity [1] | Activity (Rattus norvegicus [2]) | Activity (Rattus norvegicus [3]) | Activity (Rattus norvegicus [4])
18 | CC(C)(N)C(=O)N[C@H](COCc1ccccc1)c1nnnn1CCCC(=O)NCCN1CCNC1=O | 3.3 nM | > 85% | – | – | –
19 | CC(C)(N)C(=O)N[C@H](COCc1ccccc1)c1nnnn1CCCC(=O)NCCc1cccc(O)c1 | 0.2 nM | > 85% | 606% | – | –
20 | CC(C)(N)C(=O)N[C@H](COCc1ccccc1)c1nnnn1CCOc1cccc(C(=O)NCCCCO)c1 | 3 nM | > 85% | – | – | –
21 | CC(C)(N)C(=O)N[C@H](COCc1ccccc1)c1nnnn1CCCC(=O)NCCc1ccccc1 | 23 nM | > 85% | – | – | –
22 | CC(C)(N)C(=O)N[C@H](COCc1ccccc1)c1nnnn1CCCC(=O)Nc1ccccc1 | 70 nM | > 85% | – | – | –
23 | CC(C)(N)C(=O)N[C@H](COCc1ccccc1)c1nnnn1CCCC(=O)NCCS(=O)(=O)CCO | 0.2 nM | > 85% | 1290% | 956% | 398%
24 | CC(C)(N)C(=O)N[C@H](COCc1ccccc1)c1nnnn1CCNC(=O)CCS(C)(=O)=O | 14.7 nM | > 85% | – | – | –
25 | CCCCCCCC(=O)OC[C@H](NC(=O)CNC(=O)[C@@H](N)CCCNC(=N)N)C(=O)N[C@@H](CO)C(=O)N[C@@H](Cc1ccccc1)C(=O)N[C@@H](CC(C)C)C(=O)N[C@@H](CO)C(=O)N1CCC[C@H]1C(=O)N[C@@H](CCC(=O)O)C(=O)N[C@@H](Cc1cnc[nH]1)C(=O)N[C@@H](CCC(N)=O)C(=O)N[C@@H](CCCCN)C(=O)N[C@@H](C)C(=O)N[C@@H](CCC(N)=O)C(=O)N[C@@H](CCC(N)=O)C(=O)N[C@@H](CCCNC(=N)N)C(=O)N[C@@H](CCCCN)C(=O)N[C@@H](CCC(=O)O)C(=O)N[C@@H](CO)C(=O)N[C@@H](CCCCN)C(=O)N[C@@H](CCCCN)C(=O)N1CCC[C@H]1C(=O)N1CCC[C@H]1C(=O)N[C@@H](C)C(=O)N[C@@H](CCCCN)C(=O)N[C@@H](CC(C)C)C(=O)N[C@@H](CCC(N)=O)C(=O)N1CCC[C@H]1C(=O)O | – | > 85% | – | – | –
26 | CC(C)(N)C(=O)N[C@H](COCc1ccccc1)c1nnnn1CCCC(=O)NCCc1cccc(S(=O)(=O)CCO)c1 | 105 nM | > 85% | – | – | –
27 | CC(C)(N)C(=O)N[C@H](COCc1ccccc1)c1nnnn1CCOc1cccc(C(=O)NCCO)c1 | 8.4 nM | > 85% | – | – | –
28 | CC(C)(N)C(=O)N[C@H](COCc1ccccc1)c1nnnn1CCNC(=O)CCc1cccc(O)c1 | 0.64 nM | > 85% | – | – | –
29 | CC(C)(N)C(=O)N[C@H](COCc1ccccc1)c1nnnn1CCCC(=O)NCCC(N)=O | 7.6 nM | > 85% | – | – | –
30 | CC(C)(N)C(=O)N[C@H](COCc1ccccc1)c1nnnn1CCOc1ccccc1C(=O)NCCCCO | 0.9 nM | > 85% | – | – | –
31 | CN(CCc1cccc(O)c1)C(=O)CCCn1nnnc1[C@@H](COCc1ccccc1)NC(=O)C(C)(C)N | 3.1 nM | > 85% | – | – | –
32 | CC(C)(N)C(=O)N[C@H](COCc1ccccc1)c1nnnn1CCCC(=O)NCC(F)(F)F | 26 nM | > 85% | – | – | –
33 | CC(C)(N)C(=O)N[C@H](COCc1ccccc1)c1nnnn1CCOC(=O)NCCCCO | – | > 85% | 264% | – | –
34 | CCOC(=O)CCNC(=O)CCCn1nnnc1[C@@H](COCc1ccccc1)NC(=O)C(C)(C)N | 140 nM | > 85% | – | – | –
